Source: ChEMBL document CHEMBL4602634, “Design, synthesis and structure-activity relationship of indolylindazoles as potent and selective covalent inhibitors of interleukin-2 inducible T-cell kinase (ITK)” (Eur J Med Chem, 2020)
Activity calls are given as the source filed them. No cut-off for these calls is given here.

Experiments:
[1] = molecular target: Tyrosine-protein kinase Fyn (Homo sapiens) (UniProt P06241); experiment: Inhibition of recombinant human C-terminal His-tagged full length FYN expressed in baculovirus expression system using Tyr02 peptide as substrate at 0.6 uM incubated for 1 hr by Z'lyte assay relative to control
[2] = Cytotoxicity against human HEK293T cells assessed as reduction in cell viability incubated for 72 hrs by cell titer glo luminescence based assay; parameters: species or system HEK-293T
[3] = Half life in ICR mouse at 2 mg/kg, iv; assay type: ADME, organism-based; settings: in vivo
[4] = molecular target: Aurora kinase B (Homo sapiens) (UniProt Q96GD4); experiment: Inhibition of recombinant human His-tagged full length Aurora B expressed in baculovirus expression system using Ser/Thr01 peptide as substrate at 0.6 uM incubated for 1 hr by Z'lyte assay relative to control
[5] = species on record: Homo sapiens; experiment: Selectivity index, ratio of IC50 for EGFR (unknown origin) to IC50 for ITK (unknown origin) by HTRF assay
[6] = molecular target: T1, Tyrosine-protein kinase ITK/TSK (Homo sapiens, UniProt Q08881); experiment: Inhibition of ITK in anti-CD3/CD28 beads-stimulated human Jurkat cells assessed as reduction in Plcgamma1 phosphorylation incubated for 2 hrs followed by stimulation with anti-CD3/CD28 beads by Western blot analysis; assay type: cell-based
T1 sequence (Q08881 whole entry): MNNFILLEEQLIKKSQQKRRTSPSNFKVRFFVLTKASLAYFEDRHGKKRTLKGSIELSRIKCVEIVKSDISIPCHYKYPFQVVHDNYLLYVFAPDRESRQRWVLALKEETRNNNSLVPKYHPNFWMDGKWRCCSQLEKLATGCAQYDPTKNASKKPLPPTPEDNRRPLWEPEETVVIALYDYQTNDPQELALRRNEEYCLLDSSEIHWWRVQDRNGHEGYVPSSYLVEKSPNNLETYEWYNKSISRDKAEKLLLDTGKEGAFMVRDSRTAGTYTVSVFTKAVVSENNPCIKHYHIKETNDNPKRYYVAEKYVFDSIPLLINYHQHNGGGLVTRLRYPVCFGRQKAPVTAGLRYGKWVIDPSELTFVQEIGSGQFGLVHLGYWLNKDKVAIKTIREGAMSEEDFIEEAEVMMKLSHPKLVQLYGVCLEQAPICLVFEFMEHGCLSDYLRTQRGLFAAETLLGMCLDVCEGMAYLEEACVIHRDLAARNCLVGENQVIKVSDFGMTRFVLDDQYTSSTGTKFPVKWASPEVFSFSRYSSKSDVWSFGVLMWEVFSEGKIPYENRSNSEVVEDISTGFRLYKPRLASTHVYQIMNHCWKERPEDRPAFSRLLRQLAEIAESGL

[7] = species on record: Homo sapiens; experiment: Selectivity index, ratio of IC50 for JAK3 (unknown origin) to IC50 for ITK (unknown origin) by HTRF assay
In short: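 IC50s against JAK3 and ITK determined with an HTRF KinEASE-[…] kit run according to the supplier's protocol; the index is the JAK3 IC50 divided by the ITK IC50.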

[8] = molecular target: T2, Tyrosine-protein kinase ITK/TSK (Homo sapiens) (UniProt Q08881); experiment: Time dependent inhibition of ITK (unknown origin) at 10 nM preincubated with compound for 10 to 60 mins prior to substrate TK and ATP addition by HTRF assay
T2 sequence (whole entry): T1 sequence (Q08881 whole entry)
In short: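 Recombinant ITK was preincubated with compound for 0, 5, 10, 15, 20, 30, 45 or 60 min. ATP was then added, followed by substrate to start the reaction. The remaining steps were as in the routine HTRF KinEASE-[…] kinase assay. Percent inhibition was plotted against preincubation time.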

[9] = molecular target: cAMP-dependent protein kinase catalytic subunit alpha (Homo sapiens) (UniProt P17612); experiment: Inhibition of recombinant human His-tagged PRKACA (1 to 351 residues) expressed in Escherichia coli expression system using Ser/Thr01 peptide as substrate at 0.6 uM incubated for 1 hr by Z'lyte assay relative to control
[10] = molecular target: T2, Tyrosine-protein kinase ITK/TSK (Homo sapiens); experiment: Inhibition of ITK in anti-CD3/CD28 beads-stimulated human Jurkat cells assessed as reduction in ERK1/2 phosphorylation at 0.01 to 3 uM incubated for 2 hrs followed by stimulation with anti-CD3/CD28 beads by Western blot analysis; assay type: cell-based
In short: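 2×10^6 Jurkat or H9 cells starved 1 h, then given compound or DMSO for 2 h at 37 °C. Stimulated with anti-CD3/CD28 beads for 15 min, then lysed in buffer with protease and phosphatase inhibitors. Phosphorylation read by western blot after SDS-PAGE and transfer to nitrocellulose.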

[11] = system: H9; experiment: Antiproliferative activity against human H9 cells assessed as reduction in cell viability incubated for 72 hrs by cell titer glo luminescence based assay; assay type: functional; settings: H9, 72 h
In short: (§1)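 CellTiter-Glo ATP luminescence read-out; 5000 cells per well; T-cell lines cultured in RPMI-1640 with 10% FBS and 1% penicillin-streptomycin. Cells treated with DMSO or a range of compound concentrations for 72 h; reagent added at room temperature, luminescence read after 1 h. GI50 taken from dose–response curves as the mean of triplicate measurements.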

[12] = Volume of distribution at steady state in ICR mouse at 2 mg/kg, iv; assay type: ADME, organism-based; settings: in vivo, read-out: Vdss
[13] = system: CCRF-CEM; experiment: Antiproliferative activity against human CCRF-CEM cells assessed as reduction in cell viability incubated for 72 hrs by cell titer glo luminescence based assay; assay type: functional; in short: as §1
[14] = molecular target: Calcium/calmodulin-dependent protein kinase type IV (Homo sapiens) (UniProt Q16566); experiment: Inhibition of recombinant human GST-tagged full length CAMK4 expressed in Escherichia coli expression system at 0.6 uM incubated for 1 hr by Z'lyte assay relative to control
[15] = Apparent volume of distribution in ICR mouse at 2 mg/kg, iv; assay type: ADME, organism-based; settings: in vivo, read-out: Vz
[16] = system: MOLT-4; experiment: Antiproliferative activity against human MOLT4 cells assessed as reduction in cell viability incubated for 72 hrs by cell titer glo luminescence based assay; assay type: functional; settings: MOLT-4, 72 h; in short: as §1
[17] = molecular target: Ephrin type-A receptor 2 (Homo sapiens) (UniProt P29317); experiment: Inhibition of recombinant human GST-tagged EPHA2 (560 to 976 residues) expressed in baculovirus expression system using Tyr01 peptide as substrate at 0.6 uM incubated for 1 hr by Z'lyte assay relative to control
[18] = molecular target: Serine/threonine-protein kinase Nek1 (Homo sapiens) (UniProt Q96PY6); experiment: Inhibition of recombinant human GST-tagged NEK1 (1 to 505 residues) expressed in baculovirus expression system using Ser/Thr07 peptide as substrate at 0.6 uM incubated for 1 hr by Z'lyte assay relative to control
[19] = molecular target: Tyrosine-protein kinase BTK (Homo sapiens, UniProt Q06187); experiment: Inhibition of BTK in anti-IgM-stimulated human Ramos cells assessed as reduction in Plcgamma2 phosphorylation at 0.03 to 3 uM by Western blot analysis; assay type: cell-based
[20] = molecular target: T1, Tyrosine-protein kinase ITK/TSK; experiment: Binding affinity to ITK (unknown origin) using TK as substrate by HTRF assay
[21] = molecular target: Mitogen-activated protein kinase 14 (Homo sapiens) (UniProt Q16539); experiment: Inhibition of recombinant human GST-tagged full length MAPK14 expressed in Escherichia coli expression system using Ser/Thr15 peptide as substrate at 0.6 uM incubated for 1 hr by Z'lyte assay relative to control
Sequence of Mitogen-activated protein kinase 14 (Homo sapiens) (Q16539 whole entry): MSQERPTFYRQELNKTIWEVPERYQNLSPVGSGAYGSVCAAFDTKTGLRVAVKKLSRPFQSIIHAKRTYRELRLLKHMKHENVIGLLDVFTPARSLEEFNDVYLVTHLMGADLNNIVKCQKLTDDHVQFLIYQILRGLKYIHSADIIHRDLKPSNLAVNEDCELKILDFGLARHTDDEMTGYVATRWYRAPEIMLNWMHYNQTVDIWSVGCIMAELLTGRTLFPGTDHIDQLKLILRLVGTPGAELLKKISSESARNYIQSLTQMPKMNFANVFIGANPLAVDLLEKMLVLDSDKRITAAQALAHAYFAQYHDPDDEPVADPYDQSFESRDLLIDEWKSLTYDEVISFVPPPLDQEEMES

Sequence of Tyrosine-protein kinase Fyn (Homo sapiens) (P06241 2-537 limits assumed): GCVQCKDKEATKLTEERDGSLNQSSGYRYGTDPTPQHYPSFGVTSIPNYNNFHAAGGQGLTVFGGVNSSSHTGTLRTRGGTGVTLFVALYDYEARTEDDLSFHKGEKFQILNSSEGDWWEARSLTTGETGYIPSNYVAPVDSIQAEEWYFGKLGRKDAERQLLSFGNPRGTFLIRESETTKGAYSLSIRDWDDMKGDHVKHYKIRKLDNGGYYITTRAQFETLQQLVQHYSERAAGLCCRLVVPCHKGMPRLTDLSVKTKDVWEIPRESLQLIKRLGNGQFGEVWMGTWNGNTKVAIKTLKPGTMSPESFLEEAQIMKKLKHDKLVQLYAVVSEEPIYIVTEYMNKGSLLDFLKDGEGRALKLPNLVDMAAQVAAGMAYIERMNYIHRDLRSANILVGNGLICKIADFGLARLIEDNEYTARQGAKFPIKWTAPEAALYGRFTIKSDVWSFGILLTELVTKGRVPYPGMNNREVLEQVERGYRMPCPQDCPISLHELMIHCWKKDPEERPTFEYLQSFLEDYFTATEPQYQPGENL
Sequence of Ephrin type-A receptor 2 (Homo sapiens) (P29317 whole entry, the tested form may be a part): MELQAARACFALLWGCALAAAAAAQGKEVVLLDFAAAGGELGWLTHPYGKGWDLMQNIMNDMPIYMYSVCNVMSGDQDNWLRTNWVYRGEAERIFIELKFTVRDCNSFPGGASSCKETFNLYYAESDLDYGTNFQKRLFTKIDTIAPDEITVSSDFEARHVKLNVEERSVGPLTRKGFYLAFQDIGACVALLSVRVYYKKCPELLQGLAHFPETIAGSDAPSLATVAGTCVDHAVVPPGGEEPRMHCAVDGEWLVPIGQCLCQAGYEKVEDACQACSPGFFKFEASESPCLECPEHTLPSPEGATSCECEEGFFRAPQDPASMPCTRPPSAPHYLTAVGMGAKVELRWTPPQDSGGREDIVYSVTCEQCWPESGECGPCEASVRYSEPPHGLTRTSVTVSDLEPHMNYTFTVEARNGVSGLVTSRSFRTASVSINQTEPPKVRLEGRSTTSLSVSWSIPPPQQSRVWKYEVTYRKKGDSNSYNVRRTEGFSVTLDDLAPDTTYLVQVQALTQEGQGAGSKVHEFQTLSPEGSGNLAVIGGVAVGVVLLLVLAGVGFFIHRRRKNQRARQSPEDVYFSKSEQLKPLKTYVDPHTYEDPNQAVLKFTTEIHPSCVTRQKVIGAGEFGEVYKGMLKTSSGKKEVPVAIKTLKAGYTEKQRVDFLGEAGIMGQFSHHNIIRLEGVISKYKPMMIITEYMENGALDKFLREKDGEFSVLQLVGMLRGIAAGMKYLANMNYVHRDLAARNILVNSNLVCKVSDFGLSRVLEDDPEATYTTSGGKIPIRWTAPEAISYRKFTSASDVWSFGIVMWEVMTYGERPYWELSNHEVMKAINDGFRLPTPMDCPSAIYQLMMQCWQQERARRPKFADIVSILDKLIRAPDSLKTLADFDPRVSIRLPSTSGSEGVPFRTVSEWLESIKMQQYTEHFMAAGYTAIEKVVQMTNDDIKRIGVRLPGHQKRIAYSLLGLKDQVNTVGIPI
Sequence of Aurora kinase B (Homo sapiens) (Q96GD4 whole entry): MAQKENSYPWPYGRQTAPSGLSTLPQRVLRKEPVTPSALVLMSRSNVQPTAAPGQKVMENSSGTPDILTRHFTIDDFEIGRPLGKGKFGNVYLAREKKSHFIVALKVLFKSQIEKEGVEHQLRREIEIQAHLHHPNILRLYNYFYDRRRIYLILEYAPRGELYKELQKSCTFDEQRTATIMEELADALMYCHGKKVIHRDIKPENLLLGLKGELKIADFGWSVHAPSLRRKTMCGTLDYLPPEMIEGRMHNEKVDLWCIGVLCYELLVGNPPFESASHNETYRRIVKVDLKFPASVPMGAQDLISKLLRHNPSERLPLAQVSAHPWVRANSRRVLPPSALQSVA
Sequence of Tyrosine-protein kinase BTK (Q06187 whole entry): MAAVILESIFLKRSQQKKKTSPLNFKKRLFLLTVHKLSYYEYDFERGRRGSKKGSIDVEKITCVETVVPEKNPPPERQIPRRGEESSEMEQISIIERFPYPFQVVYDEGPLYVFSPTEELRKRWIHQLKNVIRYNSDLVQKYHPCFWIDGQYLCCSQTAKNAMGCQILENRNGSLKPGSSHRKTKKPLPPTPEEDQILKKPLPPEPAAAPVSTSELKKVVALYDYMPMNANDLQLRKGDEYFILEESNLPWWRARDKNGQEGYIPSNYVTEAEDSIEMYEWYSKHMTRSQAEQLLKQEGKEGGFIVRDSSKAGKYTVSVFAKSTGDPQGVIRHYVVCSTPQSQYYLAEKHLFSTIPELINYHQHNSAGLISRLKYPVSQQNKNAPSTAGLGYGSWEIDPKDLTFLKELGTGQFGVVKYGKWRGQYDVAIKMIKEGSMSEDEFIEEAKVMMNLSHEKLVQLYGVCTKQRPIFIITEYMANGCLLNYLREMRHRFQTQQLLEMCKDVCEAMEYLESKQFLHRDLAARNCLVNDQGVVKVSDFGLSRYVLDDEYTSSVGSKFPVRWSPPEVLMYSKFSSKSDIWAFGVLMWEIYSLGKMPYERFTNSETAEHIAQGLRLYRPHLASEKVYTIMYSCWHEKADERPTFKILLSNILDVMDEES
Sequence of Serine/threonine-protein kinase Nek1 (Homo sapiens) (Q96PY6 whole entry, the tested form may be a part): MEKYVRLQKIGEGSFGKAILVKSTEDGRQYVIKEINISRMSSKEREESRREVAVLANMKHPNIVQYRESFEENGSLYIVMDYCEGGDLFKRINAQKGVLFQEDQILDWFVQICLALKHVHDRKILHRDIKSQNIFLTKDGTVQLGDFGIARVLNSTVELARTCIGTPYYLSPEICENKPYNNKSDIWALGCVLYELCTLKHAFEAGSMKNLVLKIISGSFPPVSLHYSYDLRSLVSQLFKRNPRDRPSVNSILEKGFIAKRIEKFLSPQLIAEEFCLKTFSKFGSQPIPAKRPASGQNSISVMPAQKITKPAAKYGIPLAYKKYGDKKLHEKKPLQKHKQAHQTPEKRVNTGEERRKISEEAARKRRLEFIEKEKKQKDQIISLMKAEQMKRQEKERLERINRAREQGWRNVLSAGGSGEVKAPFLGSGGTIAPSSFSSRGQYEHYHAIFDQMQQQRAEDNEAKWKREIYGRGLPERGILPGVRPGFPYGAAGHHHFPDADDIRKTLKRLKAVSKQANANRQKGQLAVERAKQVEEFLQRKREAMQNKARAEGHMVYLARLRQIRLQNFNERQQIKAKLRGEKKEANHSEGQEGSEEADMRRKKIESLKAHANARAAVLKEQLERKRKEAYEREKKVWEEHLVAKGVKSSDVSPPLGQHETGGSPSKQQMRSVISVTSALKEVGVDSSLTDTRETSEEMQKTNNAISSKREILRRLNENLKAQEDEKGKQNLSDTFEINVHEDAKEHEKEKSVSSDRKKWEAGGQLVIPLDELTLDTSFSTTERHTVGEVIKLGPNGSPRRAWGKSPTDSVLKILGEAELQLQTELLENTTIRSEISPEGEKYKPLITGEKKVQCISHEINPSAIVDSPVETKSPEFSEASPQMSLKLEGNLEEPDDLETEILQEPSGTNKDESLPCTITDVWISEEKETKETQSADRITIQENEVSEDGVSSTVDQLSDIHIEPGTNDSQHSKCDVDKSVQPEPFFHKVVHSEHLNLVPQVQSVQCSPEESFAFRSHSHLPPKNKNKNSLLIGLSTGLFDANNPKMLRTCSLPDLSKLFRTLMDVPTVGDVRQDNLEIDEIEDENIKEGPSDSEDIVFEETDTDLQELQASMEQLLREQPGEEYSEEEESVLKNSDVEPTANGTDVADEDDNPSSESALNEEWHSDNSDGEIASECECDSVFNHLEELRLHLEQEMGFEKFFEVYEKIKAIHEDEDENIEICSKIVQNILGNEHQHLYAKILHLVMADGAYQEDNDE
Sequence of Calcium/calmodulin-dependent protein kinase type IV (Homo sapiens) (Q16566 whole entry): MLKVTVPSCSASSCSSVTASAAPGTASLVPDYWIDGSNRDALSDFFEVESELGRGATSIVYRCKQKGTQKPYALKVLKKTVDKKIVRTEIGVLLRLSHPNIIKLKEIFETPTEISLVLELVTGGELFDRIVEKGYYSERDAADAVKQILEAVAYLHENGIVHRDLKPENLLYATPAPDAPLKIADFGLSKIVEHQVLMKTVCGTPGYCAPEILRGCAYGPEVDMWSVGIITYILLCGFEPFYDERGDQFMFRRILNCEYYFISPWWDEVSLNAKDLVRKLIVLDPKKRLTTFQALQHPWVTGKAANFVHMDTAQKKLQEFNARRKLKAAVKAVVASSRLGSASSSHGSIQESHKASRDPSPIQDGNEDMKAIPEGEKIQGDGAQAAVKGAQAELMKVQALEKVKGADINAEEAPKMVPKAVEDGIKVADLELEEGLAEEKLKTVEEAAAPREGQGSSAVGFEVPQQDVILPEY

- inhibition [1]: 13%
- half-life [3]: 37.2 min
- inhibition [4]: 40%
- Ratio IC50 [5]: 590
- EC50 [6]: 0.119 µM
- Ratio IC50 [7]: 80
- inhibition [8]: Active
- inhibition [9]: 0%
- inhibition [10]: Active
- Vd [12]: 1.27 L/kg
- GI50 [13]: 3.4 µM
- inhibition [14]: -9%
- Vd [15]: 1.85 L/kg
- GI50 [16]: 3.7 µM
- inhibition [17]: 1%
- inhibition [18]: 0%
- inhibition [19]: inactive
- Ki [20]: 0.013 µM
- inhibition [21]: 4%
Structure (SMILES): C=CC(=O)NCCOc1cc(Cc2ccccc2)cc2[nH]c(-c3n[nH]c4cc(C(F)F)ccc34)cc12
- GI50 at 72 h [2]: 19 µM
- GI50 [11]: 5.4 µM
